Data on twelve molecules can be found in ChEMBL document CHEMBL1152281, “2-Alkylamino- and alkoxy-substituted 2-amino-1,3,4-oxadiazoles-O-Alkyl benzohydroxamate esters replacements retain the desired inhibition and selectivity against MEK (MAP ERK kinase)” (Bioorg Med Chem Lett, 2008).

Converted amounts (≈) assume the structure as drawn. The source made the active and inactive calls. The calls are words filed in the database; no cut-off is given here.

Data set [1] in a line: Metabolic stability in human liver microsomes assessed as half life. A general note: Microsomes from liver hold many membrane-bound enzymes, among them those of drug oxidation.
Data set [2] can be described thus: Solubility in sodium phosphate buffer at pH 6.5 by HPLC.
In data set [3] the test system is Mus musculus. The data set can be described thus: Toxicity in mouse Colon 26 cells implanted mouse assessed as body weight loss at 150 mg/kg, po administered BID on day 9 to day 15. On the set-up: dose 150 mg/kg, route oral. In kind it is organism-based. The settings on record: in vivo. An outline of the steps:
(§1)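 Mice bearing subcutaneous Colon 26 tumours were gavaged daily or BID on days 9–15 (3 per group). Toxicity was taken as maximum treatment-related weight loss, expressed as percent of mean group weight at initial treatment, with the day of maximum loss recorded; a net weight gain is noted as "+". Vehicle was 5% EtOH + 5% Tween 80 in saline.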

The test system of data set [4] is Mus musculus. The data set can be described thus: Ex vivo inhibition of MEK in mouse Colon 26 cells implanted mouse assessed as suppression of ERK-phosphorylation at 12.5 mg/kg, po after 10 hrs by Western blot. On the set-up: dose 12.5 mg/kg. In kind it is functional, organism-based. An outline of the steps: (§2)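 Mice bearing subcutaneous colon 26 tumours received a single oral dose. At each time point tumours were excised, and p-ERK levels were measured by Western blot against vehicle-treated controls.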
Background: Immunoblotting shows a protein as a band on a membrane.

Data set [5] concerns Colon 26. As to the kind of experiment: Antitumor activity against mouse Colon 26 cells implanted in mouse assessed as <62 mg decrease in tumor mass at 50 mg/kg, po administered BID on day 9 to day 15. On the set-up: dose 50 mg/kg. In kind it is functional, organism-based.
The test system of data set [6] is Mus musculus. The data set can be described thus: Toxicity in mouse Colon 26 cells implanted mouse assessed as increase in body weight at 100 mg/kg, po administered BID on day 9 to day 15. In kind it is organism-based. On the set-up: dose 100 mg/kg, route oral. The following applies: in vivo. An outline of the steps:
as §1

Data set [7] concerns Colon 26. As to the kind of experiment: Antitumor activity against mouse Colon 26 cells implanted in mouse assessed as 50% decrease in tumor mass at 50 mg/kg, po administered BID on day 9 to day 15. In kind it is functional, organism-based. On the set-up: dose 50 mg/kg.
The test system of data set [8] is Mus musculus. The data set can be described thus: Toxicity in mouse Colon 26 cells implanted mouse assessed as body weight loss at 300 mg/kg, po administered on day 9 to day 15. In kind it is organism-based. On the set-up: dose 300 mg/kg, route oral. The settings on record: in vivo. An outline of the steps:
as §1

Data set [9] relates to Colon 26. The data set can be described thus: Antitumor activity against mouse Colon 26 cells implanted in mouse at 150 mg/kg, po administered BID on day 9 to day 15. In kind it is functional.
Data set [10] deals with Mus musculus. As to the kind of experiment: Toxicity in mouse Colon 26 cells implanted mouse assessed as increase in body weight at 100 mg/kg, po administered on day 9 to day 15. The following applies: in vivo. On the set-up: dose 100 mg/kg, route oral. In kind it is organism-based. A digest of the protocol: as §1
In data set [11] the test system is Mus musculus. As to the kind of experiment: Toxicity in mouse Colon 26 cells implanted mouse assessed as increase in body weight at 50 mg/kg, po administered BID on day 9 to day 15. In kind it is organism-based. On the set-up: dose 50 mg/kg, route oral. The settings on record: in vivo. An outline of the steps:
as §1

Data set [12] deals with Mus musculus. The data set can be described thus: Toxicity in mouse Colon 26 cells implanted mouse assessed as body weight loss at 200 mg/kg, po administered on day 9 to day 15. In kind it is organism-based. On the set-up: dose 200 mg/kg, route oral. The following applies: in vivo. An outline of the steps: as §1
For data set [13], the system named is Colon 26. The data set can be described thus: Antitumor activity against mouse Colon 26 cells implanted in mouse at 100 mg/kg, po administered on day 9 to day 15. In kind it is functional.
The subject of data set [14] is Colon 26. The data set can be described thus: Antitumor activity against mouse Colon 26 cells implanted in mouse assessed as <62 mg decrease in tumor mass at 100 mg/kg, po administered on day 9 to day 15. In kind it is functional, organism-based. On the set-up: dose 100 mg/kg.
For data set [15], the system named is Colon 26. The data set can be described thus: Antitumor activity against mouse Colon 26 cells implanted in mouse at 100 mg/kg, po administered BID on day 9 to day 15. In kind it is functional.
Data set [16] deals with Colon 26. The data set can be described thus: Antitumor activity against mouse Colon 26 cells implanted in mouse at 50 mg/kg, po administered BID on day 9 to day 15. In kind it is functional.
In data set [17] the test system is Colon 26. As to the kind of experiment: Antitumor activity against mouse Colon 26 cells implanted in mouse at 300 mg/kg, po administered on day 9 to day 15. In kind it is functional.
Data set [18] concerns Mus musculus. The data set can be described thus: Ex vivo inhibition of MEK in mouse Colon 26 cells implanted mouse assessed as suppression of ERK-phosphorylation at 100 mg/kg, po after 10 hrs by Western blot. In kind it is functional, organism-based. On the set-up: dose 100 mg/kg. A digest of the protocol: as §2
In data set [19] the test system is Colon 26. The data set can be described thus: Antitumor activity against mouse Colon 26 cells implanted in mouse assessed as <62 mg decrease in tumor mass at 150 mg/kg, po administered BID on day 9 to day 15. In kind it is functional, organism-based. On the set-up: dose 150 mg/kg.
For data set [20], the system named is Colon 26. As to the kind of experiment: Antitumor activity against mouse Colon 26 cells implanted in mouse assessed as <62 mg decrease in tumor mass at 300 mg/kg, po administered on day 9 to day 15. In kind it is functional, organism-based. On the set-up: dose 300 mg/kg.
Data set [21] deals with Colon 26. As to the kind of experiment: Antitumor activity against mouse Colon 26 cells implanted in mouse assessed as <62 mg decrease in tumor mass at 100 mg/kg, po administered BID on day 9 to day 15. In kind it is functional, organism-based. On the set-up: dose 100 mg/kg.
The test system of data set [22] is Colon 26. The data set can be described thus: Antitumor activity against mouse Colon 26 cells implanted in mouse at 200 mg/kg, po administered on day 9 to day 15. In kind it is functional.
The subject of data set [23] is Colon 26. As to the kind of experiment: Antitumor activity against mouse Colon 26 cells implanted in mouse assessed as 50% decrease in tumor mass at 100 mg/kg, po administered BID on day 9 to day 15. In kind it is functional, organism-based. On the set-up: dose 100 mg/kg.
The subject of data set [24] is Mus musculus. The data set can be described thus: Toxicity in mouse Colon 26 cells implanted mouse assessed as body weight loss at 100 mg/kg, po administered BID on day 9 to day 15. In kind it is organism-based. On the set-up: dose 100 mg/kg, route oral. The following applies: in vivo. A digest of the protocol:
as §1

In general, half-life refers to the time in which the quantity being followed falls by half. The term solubility denotes the dissolved amount per volume that the medium holds. Read a high solubility as a readily soluble substance. `OCCCCNc1nnc(-c2ccc(F)c(F)c2Nc2ccc(I)cc2F)o1`: the half-life in [1] is 40 min. This molecule also had a solubility in data set [2] of less than 3 µg/mL.
In the case of `CNCCNc1nnc(-c2ccc(F)c(F)c2Nc2ccc(I)cc2F)o1`, the Activity in the data set on Mus musculus [3] is given as 4%; in the data set with Mus musculus [6] it was “Toxic”; with Mus musculus [8], 4.5%; with Mus musculus [10], “Toxic”; in the data set on Mus musculus [11] it was “Toxic”; in the data set on Mus musculus [12], 0.1%. In addition, the result with Mus musculus [4], in the data set on Mus musculus [18], with Colon 26 [19], in the data set on Colon 26 [20] and in the data set on Colon 26 [21] was Active. Moreover, the outcome in the data set with Colon 26 [5], in the data set with Colon 26 [7] and with Colon 26 [14] was inactive. The half-life in data set [1] was determined as 40 min. The LCK turned out to be 0.4 in the data set with Colon 26 [9]; 0 with Colon 26 [13]; 0.2 in the data set on Colon 26 [15]; 0.1 in the data set with Colon 26 [16]; 0.3 in the data set on Colon 26 [17]; 0.3 in the data set with Colon 26 [22]. Further, the concentration in solution in data set [2] (solubility) was 6.7 µg/mL (≈ 13.7 µM).
With `OCCCCCNc1nnc(-c2ccc(F)c(F)c2Nc2ccc(I)cc2F)o1`, the half-life in data set [1] was determined as 40 min. The molecule also had a solubility in [2] of less than 3 µg/mL.
Taken in the same sequence, the figures for `COCCCNc1nnc(-c2ccc(F)c(F)c2Nc2ccc(I)cc2F)o1` were 35 min and less than 3 µg/mL.
The like results for `CCN(CC)CCCNc1nnc(-c2ccc(F)c(F)c2Nc2ccc(I)cc2F)o1` were, in that order, 40 min and less than 3 µg/mL.
Taken in the same sequence, the figures for `Fc1cc(I)ccc1Nc1c(-c2nnc(NCCCN3CCOCC3)o2)ccc(F)c1F` were 40 min and less than 3 µg/mL.
Consider `O=C(NOCC1CC1)c1ccc(F)c(F)c1Nc1ccc(I)cc1Cl` [CI-1040], for which the result in the data set with Colon 26 [23] and with Colon 26 [21] was inactive. Further, the half-life in data set [1] amounted to 8 min. In the data set with Colon 26 [15], this molecule registered an LCK of 0.1. Moreover, the Activity in the data set on Mus musculus [24] is on record as 4.8%.
As to `Nc1nnc(-c2ccc(F)c(F)c2Nc2ccc(I)cc2F)o1`, in data set [2], the solubility was less than 3 µg/mL.
Regarding `OCCNc1nnc(-c2ccc(F)c(F)c2Nc2ccc(I)cc2F)o1`, in data set [1], the half-life was determined as 40 min. In [2], the solubility was less than 3 µg/mL.
Consider `OCCCNc1nnc(-c2ccc(F)c(F)c2Nc2ccc(I)cc2F)o1`, for which the half-life in data set [1] was determined as 40 min. This molecule gave a solubility in data set [2] of less than 3 µg/mL.
Turning to `NCCCNc1nnc(-c2ccc(F)c(F)c2Nc2ccc(I)cc2F)o1`, the half-life in [1] amounted to 40 min. Besides, in data set [2], the solubility is 5.4 µg/mL (≈ 11 µM).
For the molecule `NCCNc1nnc(-c2ccc(F)c(F)c2Nc2ccc(I)cc2F)o1`, in data set [1], the half-life worked out at 40 min. For the same molecule, the solubility in [2] was less than 3 µg/mL.
